The values below come from ChEMBL document CHEMBL4513216, “Probing the Open Global Health Chemical Diversity Library for Multistage-Active Starting Points for Next-Generation Antimalarials” (ACS Infect Dis, 2020).

A short description of this data set: Toxicity liver stage against HepG2, at 10uM. Type of data set: cell-based. Also on record: test concentration 10 uM, cell line HepG2-A16-CD81EGFP. As to conditions: human, HepG2-A16-CD81EGFP cells; read-out: INHIBITION
In a few lines:
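Uninfected HepG2-A16-CD81EGFP cells, 3 × 10^3 per well, 1536-well, plated on prespotted compound at 10 μM final, parasite-free screening media added to match infected plates; puromycin 10 μM positive, DMSO 0.5% negative; run in parallel with 48 h PbLuc assay at 37 °C, 5% CO2; viability by CellTiter-Glo luminescence, normalized to controls.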
As for `CCCc1nnc([C@H]2CCN(Cc3ncc[nH]3)C2)o1`, the cytotoxicity at 10 µM was -1.63%.
For `COCCCN(Cc1cc(O)nc2ccccc12)C(=O)NC(C)C` the value was 0.829%.
For `Cc1cc(C)n(Cc2ccc(-c3noc(C(=O)NCCCO)n3)cc2)n1` the value was -1.49%.
For `COC[C@]12COC[C@H]1CN(S(=O)(=O)c1cccnc1)C2`, the cytotoxicity at 10 µM was -0.975%.
For `CCN1C(=O)CC(c2cnn(C)c2)C12CCN(C(=O)C1CC=CC1)CC2` (configuration not stated) the value was 5.13%; for `CC(C)N1c2sc(-c3ccccc3)nc2CC1C(=O)NCCCO` (configuration not stated), 7.8%; for `COc1cccc(CN2CCCCCC2c2cccs2)c1O` (configuration not stated), 11.4%.
In the case of `Cc1ccccc1OCn1ccc(C(=O)NCCN2CCOCC2)n1`, the cytotoxicity at 10 µM is 8.02%.
For `O=C(COc1ccc2c(c1)CCC2)NCc1ccco1` the value was 2.98%; for `CS(=O)(=O)N1CCN(C(=O)c2cc(-c3cccs3)cs2)CC1`, 1.8%; for `Cc1cc(C(F)(F)F)nn1CC(C)C(=O)Nc1ccncc1` (configuration not stated), -2.13%.
For `O=C(O)c1ccccc1-c1ccc(CN2CCC(CO)C2)cn1` (configuration not stated) the value was -1.79%.
For `CS(=O)(=O)N1CCC(Cc2cnc(Br)cn2)CC1` the value was 13.4%; for `O=C(CC1CCN(CCc2ccccc2)CC1)N1CCCOCC1`, -2.38%.
`CC(=O)Nc1cc(F)c(S(=O)(=O)N(C)CC2CCC2)c(F)c1`: the cytotoxicity at 10 µM is -54.4%.
For `CC(OCC1CC1)C(=O)N1CCCN(c2nc3ccccc3[nH]2)CC1` (configuration not stated) the value was -0.657%; for `CC(C)OCCN1CCC(Nc2nccnc2C#N)CC1`, 2.72%.
For `COC(=O)c1ccc(Cn2cccc(C(F)(F)F)c2=O)c(OC)c1` the value was 8.55%.
For `CCN(C)S(=O)(=O)c1ccc(Cl)cc1C#N` the value was -36.9%; for `O=C1CC(N(C(=O)c2ccc(-n3cccc3)cc2)C2CC2)C(=O)N1` (configuration not stated), -1.67%.
As to `CC(CNC(=O)N1CCN(Cc2ccon2)CC1)Cc1cccs1` (configuration not stated), the cytotoxicity at 10 µM is -1.26%.
For `Cc1nnc(CN(C)S(=O)(=O)c2ccc(Br)cc2Cl)n1C` the value was 12.6%.
For `COc1cccc(OCC(=O)N(C)c2cccnc2N(C)C)c1` the value was 0.102%; for `Cc1nn(C)c(C)c1NC(=O)CN1CCc2c(nc(C3CC3)n2C)C1`, -5.31%; for `CCOc1nnc(CN(C)C2CCCN(c3cccnn3)C2)s1` (configuration not stated), -17.3%.
`CO[C@@H]1CO[C@@]2(CCCN(C(=O)N3CCCC3)C2)C1`: the cytotoxicity at 10 µM was -98.6%.
For `COC[C@@H]1CCC[C@@]12CN(C(=O)C1CCOCC1)CCO2` the value was -111%.
For `COCC1CN(C(=O)Cc2ccc(F)cc2)Cc2ccnn2C1` (configuration not stated) the value was -73.9%; for `Cn1cccc1C(=O)N1CCC2(CC1)CN(c1ccccc1)C(=O)CO2`, -79.1%; for `CN(C)[C@@H]1CCN(C(=O)c2ccccn2)[C@H]1Cc1ccncc1`, -63.6%.
Regarding `COc1cccc(C(=O)N2CCOC3(CCCN(C(C)=O)C3)C2)c1` (configuration not stated), the cytotoxicity at 10 µM was -68.6%.
For `O=C(c1cnccn1)N1CCc2ncnc(C3CCOC3)c2CC1` (configuration not stated) the value was -81.9%.
For `O=C(NCC1CC1)c1c2c(N3CCCC3)ncnc2n2ccccc12`, the cytotoxicity at 10 µM is -61.1%.
As for `CCOCC1CC2(CCN(C(=O)c3ncccn3)CC2)CO1` (configuration not stated), the cytotoxicity at 10 µM came out at 4.93%.
For `O=C(NCc1nncn1C1CCCCC1)C1CNCCO1` (configuration not stated) the value was -2.08%.
With `Fc1cccc(-n2cc(CN3CCCCC3CCn3ccnc3)cn2)c1` (configuration not stated), the cytotoxicity at 10 µM was -8.55%.
For `c1cncc(CNc2ncnc3c2CCN(Cc2ccsc2)CC3)c1` the value was 7.91%; for `Cc1cc(C(=O)N2C[C@H](CO)C[C@H](CN3CCOCC3)C2)nc(C)n1`, 9.91%; for `CNc1nc(N2C[C@H](NC(=O)CCOC)[C@@H](C3CC3)C2)nc2c1CCC2`, 9.62%.
For `Cc1nnc(SCCCNC(=O)c2ccc3c(c2)OCO3)s1` the value was 8.8%.
For `CCOc1cc(CNCc2ncc[nH]2)c(Cl)cc1OC(C)C` the value was 5.45%; for `COc1coc(CN2CCCC3(CCC(=O)N(CC4CC4)C3)C2)cc1=O` (configuration not stated), -34.4%.
`Cc1ncccc1OC1(C(=O)NCCc2ccccn2)CCNCC1`: the cytotoxicity at 10 µM came to 1.83%.
`O=C(c1ccc(F)c(F)c1)N1CCC(Cn2cc(CO)nn2)CC1`: the cytotoxicity at 10 µM amounted to 5.95%.
For `CCc1cc(NCCNc2ccncc2C)n2nc(C)c(C)c2n1` the value was 3.29%.
For `CC(C(=O)O)N1CCc2onc(-c3ccc4c(c3)OCO4)c2C1` (configuration not stated) the value was -6.46%; for `COc1ccc(CN2CCSCC2)c(OC)c1`, 7.94%; for `OCCCc1nncn1-c1cccc(C(F)(F)F)c1`, 6.74%.
Consider `Cc1cc(CC(C)NC2CCN(CC(C)C)CC2)[nH]n1` (configuration not stated), for which the cytotoxicity at 10 µM was -8.32%.
For `CCCN1CCCn2nc(CNC(=O)C3CCOC3)cc2C1` (configuration not stated) the value was 0.237%.
For `CCc1nccn1CCC(=O)N1CC[C@@H](c2ccc(F)cc2)[C@H](O)C1` the value was -7.79%.
For `O=C(CC1CCCC1)N1CCC2(CC1)[C@H](O)C[C@@H]2O` the value was 2.3%; for `CCc1nc2c(c(NCc3nc(-c4cccnc4)no3)n1)CCNCC2`, 5.85%; for `CN(C)c1ccccc1C(=O)N1CCCC(c2cccc(C(=O)O)c2)C1` (configuration not stated), -6.11%.
Consider `CC(C)OCCCNC(=O)C1CCC(=O)N(C2CCCC2)C1` (configuration not stated), for which the cytotoxicity at 10 µM was -5.92%.
For `Cc1ncc(C(=O)N2C[C@H](CO)C[C@H](CN3CCOCC3)C2)c(=O)[nH]1` the value was -10.4%; for `CCN(CC)C(=O)[C@@H]1C[C@@H](N)CN1c1nc(N2CCCC2)nc(C)c1C`, -6.9%; for `CC(Cc1ccccn1)N(C)C(=O)c1ncc[nH]1` (configuration not stated), 3.04%.
For `c1coc(-c2nc(CNC3CCC4(CCNCC4)CC3)no2)c1` the value was -15.8%; for `CC(O)CN1CC2(CCC1=O)CCN(Cc1cc(F)ccc1Cl)CC2` (configuration not stated), 6.89%; for `COc1ccc(Cl)cc1S(=O)(=O)N(C)CC(=O)Nc1cccnc1`, 0.192%.
For `COc1ccc(Cl)cc1S(=O)(=O)N(C)CC(=O)Nc1ccccc1` the value was -2.76%; for `Cc1nc(CCN(C)C(=O)CN2CCCCCC2)no1`, 5.33%; for `COc1cccc(-n2cc(CN(C)C(=O)c3cnc(O)cn3)cn2)c1`, -14.7%.
Take `Cc1cccc(-c2nc(C)nn2CC(=O)NC(C)C2CC2)c1` (configuration not stated): the cytotoxicity at 10 µM is -0.502%.
For `CCc1nccn1C1CCCN(C(=O)c2ccc(-n3ccnc3)cc2)C1` (configuration not stated) the value was -10.8%; for `CC1CCCN(Cc2ccc(OCc3nccn3C)cc2)C1` (configuration not stated), -11.8%.
For `Cc1cccc(CNC(=O)CCc2c(C)nc3cc(O)nn3c2C)n1` the value was -4.03%; for `Cc1cc(CN2CCC(N(C)Cc3noc(C4CC4)n3)C2)no1` (configuration not stated), 5.35%; for `Cc1csc(CNC(=O)N2CCN(Cc3ccco3)CC2)n1`, 0.702%.
For `Cc1nccc(-c2cccc(NCC(=O)N3CCOCC3)c2)n1` the value was -0.269%; for `CN(Cc1cccc(O)c1)C(=O)Nc1cccnc1N1CCCC1`, -0.565%; for `O=C1COc2cc(C(=O)NS(=O)(=O)c3ccc(F)cc3F)ccc2N1`, -6.21%.
Consider `COc1ncccc1C(=O)NC1CCOc2ccccc21` (configuration not stated), for which the cytotoxicity at 10 µM is -6.25%.
For `Cc1ccc(CNCC2CNc3cc(C)nn3C2)cn1` (configuration not stated) the value was -7.07%; for `Cc1ccc(NC2CCN(C(=O)CCOCC(F)(F)F)CC2)nn1`, -2.78%.
For `CN1CCCN(C(=O)NCCOc2ccc3c(c2)OCO3)CC1` the value was -17.5%.
For `CC(=O)N1CCN(CC(C)(O)c2cccc(C(F)(F)F)c2)CC1` (configuration not stated) the value was -14.6%.
Turning to `COc1ccccc1CC(=O)NS(C)(=O)=O`, the cytotoxicity at 10 µM is -7.31%.
For `O=C(O)c1cc(NS(=O)(=O)c2cccc(Cl)c2F)ccc1Cl` the value was -4.92%; for `CCn1nc2c(cc1=O)CN(Cc1nc(CCOC)no1)CC2`, -9.24%; for `COc1cc(CNCc2c(C(C)C)nn(C)c2N(C)C)ccn1`, 0.504%.
For `Cn1nc2c(cc1=O)CN(Cc1nnc(C3CC3)o1)CC2` the value was 4.28%.
For `CCc1ccc(NC(=O)N2Cc3c(CN(C)C)nn(C)c3C2)cc1` the value was 5.62%.
`Cn1cc(C2CC(=O)NC23CCN(C(=O)c2cccnc2)CC3)cn1` (configuration not stated): the cytotoxicity at 10 µM is -79.7%.
Turning to `FC1(F)CCNCC12CCN(c1cccnc1)C2` (configuration not stated), the cytotoxicity at 10 µM amounted to 5.8%.
For `COc1cc2cc(C)c(SCCN3CCCC3)nc2cc1OC` the value was -7.48%; for `CCOCC1CN(C(=O)Cc2ccsc2)Cc2ccnn2C1` (configuration not stated), -71.4%; for `Cc1ncsc1CN1C[C@@H]2COC[C@]2(C(=O)NCc2ccccn2)C1`, -108%.
For `COCC(=O)NC1CC2(CCN(CCO)CC2)c2ccccc21` (configuration not stated) the value was -109%; for `Cc1ccc(CN2CC[C@H]3C(=O)N(Cc4cccnc4)CCO[C@H]3C2)o1`, -88.7%; for `O=C1NC2(CCNCC2)CC1c1ccncc1` (configuration not stated), -60.7%.
For `CN(C)[C@@H]1CCN(C(=O)c2ccco2)[C@H]1Cc1cnn(C)c1` the value was -81.9%.
As to `CCCS(=O)(=O)N1CCc2c(COCC)cncc2C1`, the cytotoxicity at 10 µM came to 8.76%.
For `c1ccc(CCNCC2Cn3nncc3CO2)cc1` (configuration not stated) the value was 7.61%; for `O=C([C@H]1CCCO1)N1CC[C@H](O)[C@@H]1Cc1ccncc1`, 6.38%.
Take `O=C(NC1CC1)C1[C@H]2CN(Cc3ccc(-c4cc[nH]n4)s3)C[C@@H]12` (some centres not stated): the cytotoxicity at 10 µM amounted to 6.27%.
